According to publication PMC11063762 (Molecular Cancer Therapeutics, 2024):
Entries after “also recorded” stand apart in the source; their conditions may differ. Blank lines part the entries; values can stand above or below the compound they belong to.

Columns and labels:
[1] = Long-term chemical stability at ambient conditions; type: physicochemical
[2] = Particle size by dynamic light scattering; type: physicochemical; conditions: 5% aqueous mannitol, monomodal
cathepsin S (CTSS) = cathepsin S (CTSS) (Homo sapiens, UniProt P25774); test: Enzyme-mediated metabolism of SDX-7320 in vitro; type: in vitro ADME; conditions: 0.5 mg/mL SDX-7320, 37°C, LC/MS
Sequence of cathepsin S (CTSS) (P25774 115-331): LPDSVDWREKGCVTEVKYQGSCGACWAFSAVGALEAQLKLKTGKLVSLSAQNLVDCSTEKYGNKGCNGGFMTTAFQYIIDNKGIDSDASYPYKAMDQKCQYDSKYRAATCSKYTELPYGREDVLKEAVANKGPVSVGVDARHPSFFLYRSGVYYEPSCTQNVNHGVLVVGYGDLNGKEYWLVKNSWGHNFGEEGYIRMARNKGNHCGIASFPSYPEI

[3] = system: cathepsin isoforms L, H, C, K, and B; test: Enzyme-mediated metabolism of SDX-7320 in vitro; type: in vitro ADME, human; conditions: 0.5 mg/mL SDX-7320, 37°C, LC/MS
METAP2 [4] = target: T1, METAP2 (Homo sapiens, UniProt P50579); test: In vitro competition binding to METAP2; conditions: competition with biotinylated SDX-9280
T1 sequence (P50579 whole entry): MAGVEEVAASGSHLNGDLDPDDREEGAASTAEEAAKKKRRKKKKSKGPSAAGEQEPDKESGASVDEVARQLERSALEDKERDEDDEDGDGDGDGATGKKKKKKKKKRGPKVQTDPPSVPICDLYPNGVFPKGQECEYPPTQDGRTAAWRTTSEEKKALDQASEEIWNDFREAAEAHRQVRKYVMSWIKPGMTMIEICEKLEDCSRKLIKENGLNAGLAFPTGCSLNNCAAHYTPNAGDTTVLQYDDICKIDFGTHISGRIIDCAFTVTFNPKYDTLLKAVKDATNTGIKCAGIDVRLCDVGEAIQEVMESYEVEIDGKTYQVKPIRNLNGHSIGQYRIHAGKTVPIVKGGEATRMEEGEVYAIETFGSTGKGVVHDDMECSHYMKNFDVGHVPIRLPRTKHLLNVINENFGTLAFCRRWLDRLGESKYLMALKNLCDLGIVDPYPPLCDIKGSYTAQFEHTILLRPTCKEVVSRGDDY

METAP2 [5] = target: T1, METAP2; test: METAP2 aminopeptidase enzyme activity assay; type: biochemical
CNS exposure = type: in vivo; conditions: rat, intravenous, equimolar small molecule doses
In short: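 Plasma and CSF levels of the small-molecule inhibitor were measured in rats after intravenous dosing of the polymer conjugate, the free inhibitor or a comparator inhibitor, all at equimolar small-molecule doses. CSF was sampled near plasma Tmax. For the rapidly metabolised comparator, its active metabolite (M-IV) was measured rather than the parent.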

[6] = Rat functional observation battery; type: in vivo; conditions: single dose 3, 10 and 30 mg/kg, 12 and 36 hours post-dose, GLP
In short: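 Under GLP, male experimentally naïve CD [Crl:CD(SD)] rats, about 8 weeks old, received a single s.c. dose of 3, 10 or 30 mg/kg (ten/group). A functional observation battery was run pre-dose (day −1) and at 12 and 36 h post-dose. Mortality, clinical observations and body weights were also recorded.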

EO771 tumors = test: EO771 triple-negative breast cancer allograft model; type: in vivo, mouse; conditions: 24 mg/kg SC, Q4D
In short: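 Female C57Bl/6j mice, ovariectomized at 4 weeks, had EO771 cells implanted into the fourth mammary fat pad at about 18 weeks under ether anesthesia. At about 20 mm3, mice (8/group) began s.c. vehicle (5% mannitol/water, Q4D) or test compound (24 mg/kg, Q4D × 4). Tumors were excised on day 15 and formalin-fixed, paraffin-embedded. Sections were immunostained for Ki67 or CD31, scored as positive cells per tissue area. Volume: two-way ANOVA with Sidak. Staining: unpaired t test.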

MDA-MB-231 tumors = test: MDA-MB-231 TNBC model in chick embryos; type: in vivo, chick embryo; conditions: 15, 90 μg
In short: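 MDA-MB-231 cells were inoculated into fertilized White Leghorn eggs on embryonic day E9. From E11, embryos received vehicle, test compound (15 or 90 μg, every four days, two doses) or paclitaxel positive control (2.1 μg, every other day, four doses). Metastatic invasion into the lower chorioallantoic membrane was assessed. Tumors were dissected on E19.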

BT-474 tumors [7] = test: BT-474 HER-2+, estrogen receptor-positive breast cancer xenograft model; type: in vivo, mouse; conditions: 6, 12 mg/kg, s.c., every four days
In short: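 Female athymic nude mice got a 90-day 0.72 mg β-estradiol pellet s.c. Three days later, 2 × 10^7 cells in 50% Matrigel/50% RPMI1640 went into the fourth mammary fat pad. Mice were randomized at tumors >95 mm3 (8/group). Test compound, freshly prepared in 5% mannitol/water, was given s.c. Q4D × 9. Tumor volume was analysed by mixed-effects model with Dunnett comparisons.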

BT-474 tumors [8] = test: RNA sequencing of BT-474 xenograft tumors; type: in vivo, mouse; conditions: 12 mg/kg, RNA-seq versus vehicle
In short: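 Orthotopic BT-474 tumors came from estrogen-supplemented nude mice dosed s.c. every four days with 12 mg/kg test compound (n = 5) or vehicle (n = 6). At necropsy, tumor portions were snap-frozen and stored at −80°C for RNA isolation and sequencing. Differentially expressed genes versus vehicle were identified, then pathway enrichment analysis was run (pathways with P ≤ 0.01 reported).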

[9] = system: panel of receptors/transporters (n = 38); test: Off-target selectivity screening, receptor/transporter binding panel; conditions: up to 10 μmol/L
panel of enzymes (n = 6) = test: Off-target selectivity screening, enzyme panel; type: biochemical; conditions: up to 10 μmol/L
METAP1 = METAP1 (Homo sapiens, UniProt P53582); test: METAP1 aminopeptidase enzyme activity assay; type: biochemical; conditions: up to 1000 nmol/L
HUVEC = HUVEC proliferation; type: cell-based, human; conditions: 72 hours
In short: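 HUVEC were grown in EBM-2/EGM-2 with 2% FBS and 2X gentamicin, seeded at 5,000 cells/well and left overnight. Compounds were diluted in DMSO, then in the same medium (final DMSO 0.1%). After 72 h at 37°C, CellTiter 96 Aqueous One reagent was added for 3 h at 37°C and A490 read. The mean A490 of highest-concentration wells was subtracted, and IC50 came from a four-parameter variable-slope log(inhibitor)-response fit.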

B16-F10 melanoma cells = test: B16-F10 syngeneic lung metastasis model; type: in vivo, mouse; conditions: TNP-470 30 mg/kg every other day x 6, day 15
In short: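 Female C57BL/6NTac mice (8/group) received B16-F10 melanoma cells by tail vein. Cells were grown in DMEM with 5% FBS at 37°C under 5% CO2. Dosing began 24 h after injection: saline vehicle, test compound 25 mg/kg Q4D × 3, and a reference METAP2 inhibitor 30 mg/kg Q2D × 6. Lungs were excised on day 15 and visible metastases counted by stereomicroscope. Two-tailed Student t test.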

[10] = cited from earlier work

Compound: Glycine, N-(2-methyl-1-oxo-2-propen-1-yl)glycyl-L-phenylalanyl-L-leucyl-, 4-nitrophenyl ester, polymer with N-(2-hydroxypropyl)-2-methyl-2-propenamide, reaction products with (3R,4S,5S,6R)-5-methoxy-4-[(2R,3R)-2-methyl-3-(3-methyl-2-buten-1-yl)-2-oxiranyl]-1-oxaspiro[2.5]oct-6-yl N-(trans-4-aminocyclohexyl)carbamate [SDX-7320]
long-term chemical stability [1]: > 48 months
particle size distribution Z-average [2]: 10 nm
release of SDX-7539 from SDX-7320 by cathepsin S (cathepsin S (CTSS)): most active isoform; also recorded: highest activity
release of SDX-7539 from SDX-7320 by cathepsins L, H, C, K, and B [3]: catalytic activity against SDX-7320
binding to METAP2 by competition ELISA (METAP2 [4]): inactive
Inhibition of METAP2 aminopeptidase enzyme activity (METAP2 [5]; up to 10 μg/ml): inactive
CSF levels of SDX-7539 when dosed as the PDC compared with unconjugated small molecule or TNP-470 (CNS exposure): marked reduction in CSF levels
neurobehavioral FOB findings [6]: No signs of abnormal CNS-related behavioral toxicity; also recorded: no significant behavioral abnormalities
EO771 tumor growth (EO771 tumors): significantly inhibited tumor growth
CD31 staining of dissected EO771 tumors (EO771 tumors; anti-angiogenic activity): reduced staining
Ki67 staining of dissected EO771 tumors (EO771 tumors; anti-proliferative activity): reduced staining
metastasis of MDA-MB-231 tumors (human DNA in lower chorioallantoic membrane) (MDA-MB-231 tumors; every four days, two doses): significantly inhibited metastasis
MDA-MB-231 tumor blood vessel density (angiogenesis) (MDA-MB-231 tumors; two days prior to termination): significant decrease in blood vessel density
inhibition of BT-474 tumor growth (BT-474 tumors [7]): significant, dose-dependent inhibition
expression of hypoxia-regulated genes including HIF1α in BT-474 tumors (BT-474 tumors [8]): significantly reduced

Off-target activity at receptors/transporters [9]: No effect was observed
Off-target activity at enzymes (panel of enzymes (n = 6)): No effect was observed
Compound: CO[C@@H]1[C@H](OC(=O)N[C@H]2CC[C@H](N)CC2)CC[C@]2(CO2)[C@H]1[C@@]1(C)O[C@@H]1CC=C(C)C.O=S(=O)(O)c1ccccc1 (relative stereo) [SDX-9402, Fumagill-6-yl N-(trans-4-aminocyclohexyl)carbamate benzenesulfonic acid salt]

Compound: CO[C@@H]1[C@H](OC(=O)NC(=O)CCl)CC[C@]2(CO2)[C@H]1[C@@]1(C)O[C@@H]1CC=C(C)C [TNP-470, O-(chloroacetyl-carbamoyl) fumagillol]
time dependence of IC50 against METAP2 (METAP2 [5]; hallmark of irreversible enzyme inhibitors): time-dependent shifts in IC50
Inhibition of METAP1 aminopeptidase activity (METAP1): neither compound inhibited METAP1
fold less potent than SDX-7539 in HUVEC growth (HUVEC): approximately 3 fold
outgrowth of B16-F10 melanoma cells in the lungs (B16-F10 melanoma cells): identical degree of inhibition
potency in vitro, fold higher than the natural product fumagillin [10]: 50 fold
